Publication PMC6282443 (Journal of Enzyme Inhibition and Medicinal Chemistry, 2018)
“Also recorded” adds a separate entry of the source. Read-outs that look alike come from different tables or passages of the source.

Assays:
A549 cells [1] = assay: Annexin V-FITC/PI apoptosis assay by flow cytometry; format: cell-based, human; settings: A549, 2.5 μM, 48 h; untreated control 12.18%
Summary of the method: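 A549 cells seeded at 1 × 10^6 cells/well in RPMI 1640 and exposed to test compound for 48 h. Cells stained with Annexin V-FITC and propidium iodide for 30 min at 4 °C in the dark, then analysed by flow cytometry to give quadrant populations.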

A549 cells [2] = assay: cells; format: cell-based, human; settings: read-out: Anti-proliferative activity IC50, A549
MCF-7 cells = assay: MTT anti-proliferative assay, MCF-7; format: cell-based, human; settings: read-out: Anti-proliferative activity IC50, MCF-7
H1975 cells = format: cell-based, human
A549 cells [3] = assay: Cell cycle distribution by flow cytometry; format: cell-based, human
A549 cells [4] = assay: Acridine orange; format: cell-based, human; settings: A549, AO single staining
HepG2 cells = assay: MTT anti-proliferative assay, HepG2; format: cell-based, human; settings: read-out: Anti-proliferative activity IC50, HepG2
[5] = tested on: T790M/L858R double mutant over wild-type EGFR; settings: cited from earlier work

O=C(N/N=C/c1cnc(N2CCCC2)nc1)Nc1cc2c(Nc3ccc(F)c(Cl)c3)ncnc2cc1O[C@H]1CCOC1 [Compound 14, (S,E)-N-(4-((3-chloro-4-fluorophenyl)amino)-7-((tetrahydrofuran-3-yl)oxy)quinazolin-6-yl)-2-((2-(pyrrolidin-1-yl)pyrimidin-5-yl)methylene)hydrazine-1-carboxamide]
apoptotic cells (early + late) (A549 cells [1]): 34.9%
IC50 (A549 cells [2]; Homo sapiens, A549, 72 h): 5.9 ± 0.25 µM
IC50 (MCF-7 cells; Homo sapiens, MCF7, 72 h): 2.37 ± 0.34 µM
selectivity for H1975 cells (in words) (H1975 cells; versus HepG2, A549, MCF-7): slight selectivity
cell cycle arrest phase (in words) (A549 cells [3]; A549): S phase arrest; also recorded: arrested the cell cycle at the S phase
proportion of cells in S phase (A549 cells [3]; A549, 2.5 μM): 50.68%
proportion of cells in G0/G1 phase (A549 cells [3]; A549, 2.5 μM, control 26.57%): 23.62%
proportion of cells in G2/M phase (A549 cells [3]; A549, 2.5 μM, control 29.4%): 25.7%
G0/G1 (%) (A549 cells [3]; A549, 25 μM, 48 h, DMSO 26.57): 23.62%
G2/M (%) (A549 cells [3]; A549, 25 μM, 48 h, DMSO 29.40): 25.70%
S (%) (A549 cells [3]; A549, 25 μM, 48 h, DMSO 44.03): 50.68%
induction of A549 cell apoptosis by AO staining (in words) (A549 cells [4]): can induce A549 cell apoptosis
IC50 (HepG2 cells; Homo sapiens, HepG2, 72 h): 4.63 ± 0.36 µM

C=CC(=O)Nc1cc(Nc2nccc(-c3cn(C)c4ccccc34)n2)c(OC)cc1N(C)CCN(C)C [AZD9291]
selectivity for the T790M/L858R double mutant over wild-type EGFR [5]: 200 fold

COc1cc2ncnc(Nc3ccc(F)c(Cl)c3)c2cc1NC(=O)N/N=C/c1ccc(OCCCN2CCCCC2)cc1 [Compound 46, (E)-N-(4-((3-chloro-4-fluoropheny)amino)-7-methoxyquinazolin-6-yl)-2-(4-(3-(piperidin-1-yl)propoxy)benzylidene)hydrazine-1-carboxamide]
IC50 (A549 cells [2]; A549, MTT, 72 h): 4.01 ± 0.56 µM
IC50 (MCF-7 cells; MCF-7, MTT, 72 h): 6.85 ± 0.65 µM
IC50 (H1975 cells; read-out: Anti-proliferative activity IC50, H1975, H1975, MTT, 72 h): 3.1 ± 0.49 µM
IC50 (HepG2 cells; HepG2, MTT, 72 h): 9.58 ± 0.94 µM
